Common to all, as to assay type: functional, Erythrocyte
Experiment [1] in a line: Antiinflammatory activity assessed as prevention of hypotonicity-induced lysis of human RBC at 10 ug/ml. In short, it runs like this:
(§1)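 Human blood spun at 1500 rpm; packed cells washed in isotonic NaCl (0.85%, pH 7.2) and resuspended 10% v/v. Mixture: compound, 1 ml phosphate buffer (0.15 M, pH 7.4), 2 ml hypotonic NaCl (0.36%), 0.5 ml cell suspension; control used distilled water instead of hypotonic saline. Incubated 37 °C, 30 min, centrifuged; supernatant hemoglobin read at 500 nm.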

The nature of experiment [2]: Antiinflammatory activity assessed as prevention of hypotonicity-induced lysis of human RBC at 50 ug/ml. In a few lines: as §1
The nature of experiment [3]: Antiinflammatory activity assessed as prevention of hypotonicity-induced lysis of human RBC at 100 ug/ml. In short, it runs like this: as §1
The nature of experiment [4]: Antiinflammatory activity assessed as prevention of hypotonicity-induced lysis of human RBC at 200 ug/ml. In short, it runs like this:
as §1

`Cc1cc2c(cc1C)COc1ccccc1C(=O)Nc1ccccc1SCc1ccc(cc1)-c1cccc(c1)-c1ccc(cc1)CSc1ccccc1NC(=O)c1ccccc1OC2`: the Activity in experiment [1] is recorded as 48.27%; in experiment [2], 49.37%; in experiment [3], 51.42%; in experiment [4], 54.14%.
The matching figures for `O=C1CSc2ccccc2NC(=O)c2ccccc2OCc2ccccc2COc2ccccc2C(=O)Nc2ccccc2SCC(=O)Nc2ccccc2N1`: 40.53%, 42.6%, 48.72% and 49.65%.
The matching figures for `Cc1cc2c(cc1C)COc1ccccc1C(=O)N(c1ccccc1)CCNC(=O)COc1ccccc1OCC(=O)NCCN(c1ccccc1)C(=O)c1ccccc1OC2`: 38.84%, 41.72%, 45.25% and 47.97%.
In the same order, the values of `Cc1cc2c(cc1C)COc1ccccc1C(=O)Nc1ccccc1SCc1ccc(cc1)NC(=O)c1ccccc1OC2` are 50.31%, 52.27%, 56.04% and 60.86%.
In the case of `C[C@]12C=CC(=O)C=C1CC[C@@H]1[C@@H]2[C@@H](O)C[C@@]2(C)[C@H]1CC[C@]2(O)C(=O)CO` [PREDNISOLONE], the Activity stood at 59.34% in experiment [2] and 86.37% in experiment [3].
`Cc1cc2c(cc1C)COc1ccccc1C(=O)Nc1ccccc1SCc1ccc(cc1)-c1ccc(cc1)CSc1ccccc1NC(=O)c1ccccc1OC2`: the Activity in experiment [1] stood at 65.17%; in experiment [2], 82.43%; in experiment [3], 89.67%; in experiment [4], 91%.
The matching figures for `Cc1cc2c(cc1C)COc1ccccc1C(=O)Nc1ccccc1SCCOc1ccc(cc1)NC(=O)c1ccccc1OC2`: 44.28%, 45.63%, 50.25% and 51.27%.

Values taken from ChEMBL document CHEMBL1145301, “Synthesis and study of anti-inflammatory activity of some novel cyclophane amides” (2006).
